8 compounds from ChEMBL document CHEMBL1126625, “7-Azetidinylquinolones as antibacterial agents. Synthesis and structure-activity relationships” (J Med Chem, 1993) can be followed below.

One may read the MIC as the smallest concentration in the dilution series that meets the test's criterion for growth inhibition. Higher therefore signals a less susceptible organism. Usually AUC stands for the area under the concentration-time curve, a measure of exposure. Low readings indicate low exposure, high ones high exposure. For orientation: ED50 means the dose that gives a 50% effect, or the effect in half of the subjects. A lower ED50 goes with an effect at a small dose.

Series [1] has as its system Enterococcus faecalis. As to the kind of experiment: Minimum inhibitory concentration (MIC) preventing growth of Streptococcus faecalis ATCC 10541. Format: functional.
Series [2] relates to Bacillus cereus. As to the kind of experiment: Minimum inhibitory concentration (MIC) preventing growth of Bacillus cereus. Format: functional.
Series [3] relates to Escherichia coli. As to the kind of experiment: Minimum inhibitory concentration (MIC)preventing growth of Escherichia coli. Format: functional.
The test system of series [4] is Bacillus subtilis. As to the kind of experiment: Minimum inhibitory concentration (MIC) preventing growth of Bacillus subtilis. The format is functional.
The subject of series [5] is Morganella morganii. As to the kind of experiment: Minimum inhibitory concentration (MIC) preventing growth of Morganella morganii. The format is functional.
Series [6] deals with Pseudomonas aeruginosa. As to the kind of experiment: Minimum inhibitory concentration (MIC)preventing growth of Pseudomonas aeruginosa. The format is functional.
Series [7] concerns Staphylococcus aureus. As to the kind of experiment: Minimum inhibitory concentration (MIC) preventing growth of […]. The format is functional.
Series [8] relates to Proteus vulgaris. As to the kind of experiment: Minimum inhibitory concentration (MIC) preventing growth of Proteus vulgaris. The format is functional.
Series [9] relates to Enterobacter cloacae. As to the kind of experiment: Minimum inhibitory concentration (MIC)preventing growth of Enterobacter cloacae. Format: functional.
Series [10] deals with Klebsiella pneumoniae. As to the kind of experiment: Minimum inhibitory concentration (MIC)preventing growth of Klebsiella pneumoniae. The format is functional.
The subject of series [11] is Mus musculus. As to the kind of experiment: Blood level after oral administration in mice (50 mg/kg) was determined (area under the concentration-time curve recorded at 0.5, 1, 2, and 4 hour after dosing). Format: ADME, organism-based. The following applies: in vivo. The arrangement: dose 50 mg/kg, time < 4 hr, route oral. The method in brief: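 Single oral dose of 50 mg/kg to mice. Blood taken from groups of six mice at 0.5, 1, 2 and 4 h after dosing. Serum levels measured by disk agar diffusion bioassay with Bacillus subtilis ATCC 6633 on Seed Agar, plates incubated 18 h at 37 °C, giving total activity in serum. AUC 0-4 h expressed as μg/mL […].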

Series [12] relates to Staphylococcus epidermidis. As to the kind of experiment: Minimum inhibitory concentration (MIC) preventing growth of Staphylococcus epidermidis. The format is functional.
Series [13] relates to Pseudomonas aeruginosa. As to the kind of experiment: Efficacy on systemic infections after oral administration in mice was determined against Pseudomonas aeruginosa HS-116. The format is functional. The method in brief:
(§1)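 Mouse protection test using 4 groups of 10 mice. Mice were infected intraperitoneally with a bacterial suspension slightly above LD100. A single oral dose was given immediately after infection, with four doses, one per group, chosen from in vitro activity. Survival was scored after one week, and ED50 (total mg/kg protecting 50% of mice) was interpolated from group survival rates.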

The test system of series [14] is Escherichia coli. As to the kind of experiment: Efficacy on systemic infections after oral administration in mice was determined against Escherichia coli HM-42. Format: functional. The method in brief: as §1
The test system of series [15] is Staphylococcus aureus. As to the kind of experiment: Efficacy on systemic infections after oral administration in mice was determined against […] HS-93. The format is functional. The method in brief: as §1

Values after ≈ are worked out from the molar mass of the structure shown.

Turning to `CCNCC1CN(c2cc3c(cc2F)c(=O)c(C(=O)O)cn3C2CC2)C1`, the MIC in series [1] stood at 4 µg/mL (≈ 11.1 µM); in series [2] it was 0.5 µg/mL (≈ 1.39 µM); in series [3], 0.25 µg/mL (≈ 0.696 µM); in series [4], 0.06 µg/mL (≈ 0.167 µM); in series [5], 0.5 µg/mL (≈ 1.39 µM); in series [6], 4 µg/mL (≈ 11.1 µM). Also, the MIC was found to be 0.5 µg/mL (≈ 1.39 µM) in series [7]; 1 µg/mL (≈ 2.78 µM) in [8]; 0.12 µg/mL (≈ 0.334 µM) in series [9]; 0.06 µg/mL (≈ 0.167 µM) in [10]; 1 µg/mL (≈ 2.78 µM) in [12]. The AUC in series [11] was 0 ng·h/mL.

Turning to `CN(C)C1CN(c2c(F)cc3c(=O)c(C(=O)O)cn(C4CC4)c3c2F)C1`, the MIC in series [1] was 1 µg/mL (≈ 2.75 µM); in series [2], 0.25 µg/mL (≈ 0.688 µM); in series [3] it was 0.06 µg/mL (≈ 0.165 µM); in series [4], 0.015 µg/mL (≈ 0.0413 µM); in [5] it was 0.12 µg/mL (≈ 0.33 µM); in series [6], 2 µg/mL (≈ 5.5 µM). Also, the MIC was determined as 0.25 µg/mL (≈ 0.688 µM) in series [7]; 0.25 µg/mL (≈ 0.688 µM) in series [8]; 0.06 µg/mL (≈ 0.165 µM) in series [9]; 0.06 µg/mL (≈ 0.165 µM) in series [10]; 0.25 µg/mL (≈ 0.688 µM) in [12]. The 50% effective dose (ED50) worked out at 90.8 mg/kg in series [13], 1.7 mg/kg in series [14] and 19.8 mg/kg in [15]. Further, the AUC in series [11] came to 38200 ng·h/mL.

Consider `NC1CN(c2c(F)cc3c(=O)c(C(=O)O)cn(C4CC4)c3c2F)C1`, for which the MIC was determined as 0.25 µg/mL (≈ 0.746 µM) in series [1]; 0.12 µg/mL (≈ 0.358 µM) in [2]; 0.03 µg/mL (≈ 0.0895 µM) in [3]; 0.03 µg/mL (≈ 0.0895 µM) in [4]; 0.03 µg/mL (≈ 0.0895 µM) in series [5]; 0.5 µg/mL (≈ 1.49 µM) in series [6]. In addition, the MIC in series [7] came to 0.12 µg/mL (≈ 0.358 µM); in series [8] it was 0.12 µg/mL (≈ 0.358 µM); in series [9], 0.06 µg/mL (≈ 0.179 µM); in series [10], 0.03 µg/mL (≈ 0.0895 µM); in series [12] it was 0.12 µg/mL (≈ 0.358 µM). The ED50 in [13] was found to be 141 mg/kg; in series [14], 2.4 mg/kg; in [15], 16.2 mg/kg. In [11], this compound registered an AUC of 23000 ng·h/mL.

As for `CNC1CN(c2cc3c(cc2F)c(=O)c(C(=O)O)cn3C2CC2)C1`, the MIC in [1] was found to be 1 µg/mL (≈ 3.02 µM); in [2] it was 0.12 µg/mL (≈ 0.362 µM); in series [3], 0.03 µg/mL (≈ 0.0905 µM); in series [4], 0.03 µg/mL (≈ 0.0905 µM); in [5], 0.03 µg/mL (≈ 0.0905 µM); in series [6] it was 0.5 µg/mL (≈ 1.51 µM). Besides, the MIC in series [7] worked out at 0.25 µg/mL (≈ 0.754 µM); in series [8], 0.25 µg/mL (≈ 0.754 µM); in series [9], 0.03 µg/mL (≈ 0.0905 µM); in [10], 0.03 µg/mL (≈ 0.0905 µM); in [12], 0.12 µg/mL (≈ 0.362 µM). The ED50 in [13] came out at 145 mg/kg; in [14] it was 3.8 mg/kg; in series [15], 36.3 mg/kg. Besides, the area under the curve (AUC) in [11] worked out at 4200 ng·h/mL.

Take `CC1(N)CN(c2c(F)cc3c(=O)c(C(=O)O)cn(-c4ccc(F)cc4)c3c2Cl)C1`: the MIC in [1] came to 0.25 µg/mL (≈ 0.596 µM); in series [2], 0.06 µg/mL (≈ 0.143 µM); in [3] it was 0.03 µg/mL (≈ 0.0715 µM); in series [4], 0.015 µg/mL (≈ 0.0357 µM); in [5] it was 0.12 µg/mL (≈ 0.286 µM); in [6], 0.5 µg/mL (≈ 1.19 µM). Further, the MIC in series [7] was determined as 0.06 µg/mL (≈ 0.143 µM); in series [8], 0.12 µg/mL (≈ 0.286 µM); in series [9], 0.06 µg/mL (≈ 0.143 µM); in [10], 0.03 µg/mL (≈ 0.0715 µM); in [12] it was 0.06 µg/mL (≈ 0.143 µM). Also, the ED50 worked out at 54.9 mg/kg in [13], 0.4 mg/kg in [14] and 1.1 mg/kg in series [15].

On to `CCNC1CN(c2cc3c(cc2F)c(=O)c(C(=O)O)cn3C2CC2)C1`, for which the MIC was 2 µg/mL (≈ 5.79 µM) in series [1]; 0.25 µg/mL (≈ 0.724 µM) in series [2]; 0.06 µg/mL (≈ 0.174 µM) in series [3]; 0.06 µg/mL (≈ 0.174 µM) in [4]; 0.5 µg/mL (≈ 1.45 µM) in [5]; 2 µg/mL (≈ 5.79 µM) in [6]. Also, the MIC in series [7] worked out at 0.25 µg/mL (≈ 0.724 µM); in [8], 0.25 µg/mL (≈ 0.724 µM); in series [9], 0.06 µg/mL (≈ 0.174 µM); in series [10], 0.06 µg/mL (≈ 0.174 µM); in [12], 0.25 µg/mL (≈ 0.724 µM). In series [11], this compound showed an AUC of 18100 ng·h/mL.

On to `CNC1(C)CN(c2cc3c(cc2F)c(=O)c(C(=O)O)cn3C2CC2)C1`, for which the MIC in series [1] came to 1 µg/mL (≈ 2.9 µM); in series [2], 0.25 µg/mL (≈ 0.724 µM); in series [3] it was 0.06 µg/mL (≈ 0.174 µM); in series [4] it was 0.06 µg/mL (≈ 0.174 µM); in series [5] it was 0.06 µg/mL (≈ 0.174 µM); in series [6], 2 µg/mL (≈ 5.79 µM). The MIC in series [7] was 0.25 µg/mL (≈ 0.724 µM); in series [8], 0.25 µg/mL (≈ 0.724 µM); in [9], 0.12 µg/mL (≈ 0.347 µM); in series [10] it was 0.06 µg/mL (≈ 0.174 µM); in [12], 0.25 µg/mL (≈ 0.724 µM). The ED50 in [13] stood at 69.8 mg/kg; in series [14], 1.9 mg/kg; in series [15], 16.5 mg/kg. In series [11], this compound yielded an AUC of 8400 ng·h/mL.

On to `CN(C)C1CN(c2cc3c(cc2F)c(=O)c(C(=O)O)cn3C2CC2)C1`, for which the minimum inhibitory concentration (MIC) is 1 µg/mL (≈ 2.9 µM) in series [1]; 0.12 µg/mL (≈ 0.347 µM) in series [2]; 0.06 µg/mL (≈ 0.174 µM) in series [3]; 0.015 µg/mL (≈ 0.0434 µM) in series [4]; 0.12 µg/mL (≈ 0.347 µM) in series [5]; 2 µg/mL (≈ 5.79 µM) in series [6]. Further, the MIC in series [7] came out at 0.12 µg/mL (≈ 0.347 µM); in [8], 0.12 µg/mL (≈ 0.347 µM); in [9] it was 0.06 µg/mL (≈ 0.174 µM); in [10], 0.015 µg/mL (≈ 0.0434 µM); in [12] it was 0.12 µg/mL (≈ 0.347 µM). For the same compound, the results for the ED50 in series [13], in series [14] and in series [15] were 44.5 mg/kg, 1.3 mg/kg and 35.6 mg/kg, respectively. For the same compound, the area under the curve (AUC) in series [11] was determined as 10600 ng·h/mL.
